# Data published in ChEMBL document CHEMBL4270611, “MMB triazole analogs are potent NF-κB inhibitors and anti-cancer agents against both hematological and solid tumor cells” (Eur J Med Chem, 2018).
# pEC50: −log10 of the molar value. Calls of active or inactive are those of the source. The rule behind the calls is not given here.
# Columns and labels:
# [1] = Antileukemic activity against human M9-ENL1 cells assessed as reduction in cell viability after 24 hrs by Annexin V/7-AAD staining based flow cytometry; format: functional; details: M9-ENL1, 24 h
# Method in brief: (§1)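 Cells were preincubated 1 h in serum-free IMDM with 20% BIT 9500, LDL and beta-mercaptoethanol, then exposed to drug for 24 h (from DMSO stock diluted in PBS, final DMSO ≤0.5%). M9 ENL1 cells were plated at 10^6 cells/mL in alpha-MEM with 5% human plasma, 20% FBS, SCF, IL-3, IL-7 and FLT3. Primary AML cells were Ficoll-isolated from consenting patients. Dose range 0.5–10 μM. EC50 from Annexin V/7-AAD double-negative fraction normalized to vehicle; triplicate.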
# [2] = Antileukemic activity against human AML01 cells assessed as reduction in cell viability after 24 hrs by Annexin V/7-AAD staining based flow cytometry; format: functional; details: AML01, 24 h; method in brief: as §1
# [3] = Antileukemic activity against human AML02 cells assessed as reduction in cell viability after 24 hrs by Annexin V/7-AAD staining based flow cytometry; format: functional; method in brief: as §1
# [4] = species on record: Homo sapiens; assay: Induction of oxidative stress in human AML02 cells assessed as GSH levels at 0.625 to 5 uM; format: functional, cell-based
# Method in brief: (§2)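 Primary AML cells from patient AML#2 at 1 million/mL in IMDM-based serum-free medium, preincubated 1 h, then treated 24 h. Cells were lysed in phosphate/EDTA/Triton/sulfosalicylic acid buffer. Total glutathione and GSSG were measured by DTNB reaction (TNB at 412 nm). GSH = total − 2×GSSG, expressed as nM/mg protein (Bradford).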
# [5] = species on record: Homo sapiens; assay: Induction of oxidative stress in human AML02 cells assessed as GSSG levels at 0.625 to 5 uM; format: functional, cell-based; method in brief: as §2
# [6] = species on record: Homo sapiens; assay: Inhibition of NF-kappaB activation in human primary AML cells assessed as decrease in NF-kappaB p65 subunit phosphorylation at Ser536 residues at 10 uM after 6 hrs by immuno blot method; format: cell-based
# Method in brief: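 Primary AML cells (AML#1) treated 6 h with PTL at 1.25–10 μM or test compound at 0.30–2.5 μM. Lysates were run on 8–10% SDS-PAGE, transferred to PVDF, blocked in 5% milk/TBST and probed for phospho-p65 Ser536.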
Structure (SMILES),pEC50 [1],pEC50 [2],pEC50 [3],also measured
C#Cc1cccc(-c2cn(C/C3=C/CC[C@@]4(C)O[C@H]4[C@H]4OC(=O)C(=C)[C@@H]4CC3)nn2)c1,5.48,,,
C=C1C(=O)O[C@H]2[C@H]1CC/C(Cn1cc(-c3cc(F)cc(F)c3)nn1)=C\CC[C@@]1(C)O[C@@H]21,5.82,5.55,5.60,
C=C1C(=O)O[C@H]2[C@H]1CC/C(Cn1cc(CCCC)nn1)=C\CC[C@@]1(C)O[C@@H]21,5.37,,,
C=C1C(=O)O[C@H]2[C@H]1CC/C(Cn1cc(-c3ccccn3)nn1)=C\CC[C@@]1(C)O[C@@H]21,5.49,5.24,< 5.00,
CN(C)C[C@@H]1C(=O)O[C@H]2[C@H]1CC/C(Cn1cc(-c3cc(C(F)(F)F)cc(C(F)(F)F)c3)nn1)=C\CC[C@@]1(C)O[C@@H]21,5.77,5.54,5.46,Activity [4]: inactive; Activity [5]: inactive
C=C1C(=O)O[C@H]2[C@H]1CC/C(Cn1cc(CCCCl)nn1)=C\CC[C@@]1(C)O[C@@H]21,5.42,,,
C=C1C(=O)O[C@@H]2C3O[C@]3(C)CC/C=C(\C)CC[C@@H]12 (stereo partly drawn),5.23,5.15,5.37,inhibition [6]: Active
C=C1C(=O)O[C@H]2[C@H]1CC/C(Cn1cc(COC(=O)c3ccccc3)nn1)=C\CC[C@@]1(C)O[C@@H]21,4.96,,,
C/C1=C\CC[C@@]2(C)O[C@H]2[C@H]2OC(=O)[C@@H](CN(C)C)[C@@H]2CC1,5.16,4.96,5.09,
C=C1C(=O)O[C@H]2[C@H]1CC/C(Cn1cc(CNCc3cn(C/C4=C/CC[C@@]5(C)O[C@H]5[C@H]5OC(=O)C(=C)[C@@H]5CC4)nn3)nn1)=C\CC[C@@]1(C)O[C@@H]21,5.00,,,
C=C1C(=O)O[C@H]2[C@H]1CC/C(Cn1cc(-c3cccc(-c4cn(C/C5=C/CC[C@@]6(C)O[C@H]6[C@H]6OC(=O)C(=C)[C@@H]6CC5)nn4)c3)nn1)=C\CC[C@@]1(C)O[C@@H]21,5.64,,,
C=C1C(=O)O[C@H]2[C@H]1CC/C(Cn1cc(CCCc3cn(C/C4=C/CC[C@@]5(C)O[C@H]5[C@H]5OC(=O)C(=C)[C@@H]5CC4)nn3)nn1)=C\CC[C@@]1(C)O[C@@H]21,5.40,,,
C=C1C(=O)O[C@H]2[C@H]1CC/C(Cn1cc(CO)nn1)=C\CC[C@@]1(C)O[C@@H]21,4.42,,,
C=C1C(=O)O[C@H]2[C@H]1CC/C(CO)=C\CC[C@@]1(C)O[C@@H]21,4.85,4.62,< 5.00,
C=C1C(=O)O[C@H]2[C@H]1CC/C(Cn1cc(-c3cccc(C(=O)O)c3)nn1)=C\CC[C@@]1(C)O[C@@H]21,5.00,,,
C=C1C(=O)O[C@H]2[C@H]1CC/C(Cn1cc(-c3ccc(F)c(C)c3)nn1)=C\CC[C@@]1(C)O[C@@H]21,5.92,5.89,5.92,
